Reference: ChEMBL document CHEMBL1148529, “Isatin compounds as noncovalent SARS coronavirus 3C-like protease inhibitors” (J Med Chem, 2006)

Assays:
[1] = target: Replicase polyprotein 1a (Severe acute respiratory syndrome-related coronavirus) (UniProt P0C6U8); assay: Inhibition of SARS CoV 3C-like protease at 100 uM
[2] = target: T1, Human rhinovirus A protease (Human rhinovirus sp., UniProt Q4U254); assay: Inhibition of human rhinovirus 14 3C protease; set-up: species or system rhinovirus B14
T1 sequence (Q4U254 whole entry): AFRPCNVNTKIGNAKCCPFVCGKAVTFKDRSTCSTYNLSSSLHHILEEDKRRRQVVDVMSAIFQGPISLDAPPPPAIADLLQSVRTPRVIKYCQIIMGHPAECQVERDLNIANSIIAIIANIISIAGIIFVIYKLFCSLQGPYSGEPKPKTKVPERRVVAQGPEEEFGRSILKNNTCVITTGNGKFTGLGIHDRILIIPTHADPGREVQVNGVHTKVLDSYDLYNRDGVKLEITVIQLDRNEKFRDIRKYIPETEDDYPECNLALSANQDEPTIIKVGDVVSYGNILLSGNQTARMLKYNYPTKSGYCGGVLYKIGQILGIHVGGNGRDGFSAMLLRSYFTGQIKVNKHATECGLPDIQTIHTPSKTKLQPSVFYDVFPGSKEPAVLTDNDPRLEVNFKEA

Chymotrypsinogen B = Chymotrypsinogen B (Homo sapiens, UniProt P17538); assay: Inhibition of chymotrypsin
In short: (§1)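 HPLC-based activity assay with substrate S0120 at 400 µM. Enzyme levels: papain 4.5 µM, chymotrypsin 0.45 µM, trypsin 0.23 µM. IC50 determined from HPLC measurements.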

Trypsin = Trypsin (Homo sapiens, UniProt P07477+P07478+P35030); assay: Inhibition of trypsin; assay type: protein assay; in short: as §1
Papain = target: T2, Papain (Carica papaya, UniProt P00784); assay: Inhibition of papain; in short: as §1
T2 sequence (P00784 whole entry): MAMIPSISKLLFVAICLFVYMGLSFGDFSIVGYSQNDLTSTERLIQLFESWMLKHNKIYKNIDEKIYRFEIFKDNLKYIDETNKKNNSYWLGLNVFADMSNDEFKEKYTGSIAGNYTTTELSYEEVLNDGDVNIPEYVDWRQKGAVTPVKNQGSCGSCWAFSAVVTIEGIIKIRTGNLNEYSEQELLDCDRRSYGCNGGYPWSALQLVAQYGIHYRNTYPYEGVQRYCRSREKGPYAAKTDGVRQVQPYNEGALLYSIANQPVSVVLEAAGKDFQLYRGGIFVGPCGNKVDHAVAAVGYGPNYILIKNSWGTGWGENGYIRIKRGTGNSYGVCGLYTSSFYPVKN

Replicase polyprotein 1a = Replicase polyprotein 1a (Severe acute respiratory syndrome-related coronavirus, UniProt P0C6U8); assay: Inhibition of SARS CoV 3C-like protease

Chain of Chymotrypsinogen B (P17538 34-164 limits assumed, other chains not shown): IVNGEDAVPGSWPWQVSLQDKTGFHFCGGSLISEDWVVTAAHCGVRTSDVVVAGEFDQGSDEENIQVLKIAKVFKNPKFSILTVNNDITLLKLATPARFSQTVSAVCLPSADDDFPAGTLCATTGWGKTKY
Chain of Chymotrypsinogen B (P17538 167-263 limits assumed, other chains not shown): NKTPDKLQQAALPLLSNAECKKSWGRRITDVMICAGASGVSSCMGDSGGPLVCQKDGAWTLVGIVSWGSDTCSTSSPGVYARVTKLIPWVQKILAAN

NC(=O)c1ccc2c(c1)C(=O)C(=O)N2
inhibition [1]: < 25%

CCCN1C(=O)C(=O)c2cc(C(=O)O)ccc21
inhibition [1]: < 25%

CCCN1C(=O)C(=O)c2cc(C(=O)OC)ccc21
inhibition [1]: < 25%

O=C1Nc2ccc(C(=O)O)cc2C1=O
inhibition [1]: < 25%

CN1C(=O)C(=O)c2cc(C(=O)O)ccc21
inhibition [1]: < 25%

CCCCN1C(=O)C(=O)c2cc(C(=O)O)ccc21
inhibition [1]: < 25%

O=C1Nc2ccc(I)cc2C1=O
inhibition [1]: < 25%

O=C(O)c1ccc2c(c1)C(=O)C(=O)N2Cc1ccccc1
inhibition [1]: < 25%

CN1C(=O)C(=O)c2cc(I)ccc21
inhibition [1]: < 25%

COC(=O)c1ccc2c(c1)C(=O)C(=O)N2Cc1ccc2ccccc2c1
inhibition [1]: < 25%

NC(=O)c1ccc2c(c1)C(=O)C(=O)N2Cc1ccc2ccccc2c1
IC50 [2]: 0.004 µM
IC50 (Chymotrypsinogen B): 34 µM
IC50 (Trypsin): 352 µM
IC50 (Papain): 11 µM

CN1C(=O)C(=O)c2cc(C(N)=O)ccc21
IC50 (Replicase polyprotein 1a): 71 µM
Ki (Replicase polyprotein 1a): 71 µM

COC(=O)c1ccc2c(c1)C(=O)C(=O)N2C
inhibition [1]: < 25%

CCCCN1C(=O)C(=O)c2cc(C(=O)OC)ccc21
inhibition [1]: < 25%

O=C1C(=O)N(Cc2ccccc2)c2ccc(I)cc21
IC50 (Replicase polyprotein 1a): 50 µM
Ki (Replicase polyprotein 1a): 50 µM

O=C(O)c1ccc2c(c1)C(=O)C(=O)N2Cc1ccc2ccccc2c1
inhibition [1]: 46%

NC(=O)c1ccc2c(c1)C(=O)C(=O)N2Cc1ccccc1
IC50 (Replicase polyprotein 1a): 12.5 µM

COC(=O)c1ccc2c(c1)C(=O)C(=O)N2Cc1ccccc1
inhibition [1]: < 25%

CCCN1C(=O)C(=O)c2cc(I)ccc21
inhibition [1]: 25%
